Common to all, as to type: cell-based
Assay [1] addresses Sphingosine 1-phosphate receptor 1 (Homo sapiens) (UniProt P21453). As to the kind of experiment: Percent binding affinity to displace radioligand [3H]SIP from Sphingosine 1-phosphate receptor Edg-1 expressed in CHO cells. Put shortly:
(§1)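 Whole transfected CHO cells (Edg-1, Edg-3 or Edg-5; mock-transfected control), confluent, rinsed twice in ice-cold buffer (20 mM Tris–HCl pH 7.5, 100 mM NaCl, 15 mM NaF, 0.4% BSA), then held on ice 90 min with 2 nM [3H]-S1P ± 1 µM test ligand. Unbound label washed off, cells solubilized in SDS/NaOH/Na2CO3, bound radioactivity counted by liquid scintillation; duplicate determinations, mean ± SD.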

Assay [2] deals with Sphingosine 1-phosphate receptor 2 (Homo sapiens) (UniProt O95136). The assay can be described thus: Percent binding affinity to displace radioligand [3H]-SIP from EDG-5/S1P2 receptors expressed in CHO cells. Put shortly:
as §1

Assay [3] addresses Sphingosine 1-phosphate receptor 3 (Homo sapiens) (UniProt Q99500). As to the kind of experiment: Percent binding affinity to displace radioligand [3H]SIP from EDG-3/S1P3 receptors expressed in CHO cells. Put shortly:
as §1

Structures are written as SMILES.

Chain of Sphingosine 1-phosphate receptor 1 (Homo sapiens) (P21453 whole entry): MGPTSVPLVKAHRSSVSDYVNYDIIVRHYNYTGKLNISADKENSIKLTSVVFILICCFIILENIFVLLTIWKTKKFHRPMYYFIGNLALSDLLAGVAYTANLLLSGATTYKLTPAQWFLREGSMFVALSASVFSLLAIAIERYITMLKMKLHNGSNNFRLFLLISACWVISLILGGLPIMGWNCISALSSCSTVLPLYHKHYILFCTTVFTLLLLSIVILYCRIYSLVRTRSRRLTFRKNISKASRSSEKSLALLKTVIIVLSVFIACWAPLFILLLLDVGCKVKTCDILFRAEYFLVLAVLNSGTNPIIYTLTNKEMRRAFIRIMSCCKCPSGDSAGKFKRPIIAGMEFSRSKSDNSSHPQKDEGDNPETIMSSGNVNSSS
Chain of Sphingosine 1-phosphate receptor 2 (Homo sapiens) (O95136 whole entry): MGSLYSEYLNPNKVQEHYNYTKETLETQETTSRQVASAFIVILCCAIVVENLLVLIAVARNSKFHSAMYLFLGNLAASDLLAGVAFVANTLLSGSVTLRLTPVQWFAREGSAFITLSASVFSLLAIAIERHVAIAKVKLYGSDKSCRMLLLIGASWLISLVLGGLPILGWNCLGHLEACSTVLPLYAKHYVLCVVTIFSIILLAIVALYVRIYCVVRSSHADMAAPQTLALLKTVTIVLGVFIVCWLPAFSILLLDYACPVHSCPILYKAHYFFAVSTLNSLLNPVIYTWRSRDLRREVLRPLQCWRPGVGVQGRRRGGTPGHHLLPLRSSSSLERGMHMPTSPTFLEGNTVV
Chain of Sphingosine 1-phosphate receptor 3 (Homo sapiens) (Q99500 whole entry): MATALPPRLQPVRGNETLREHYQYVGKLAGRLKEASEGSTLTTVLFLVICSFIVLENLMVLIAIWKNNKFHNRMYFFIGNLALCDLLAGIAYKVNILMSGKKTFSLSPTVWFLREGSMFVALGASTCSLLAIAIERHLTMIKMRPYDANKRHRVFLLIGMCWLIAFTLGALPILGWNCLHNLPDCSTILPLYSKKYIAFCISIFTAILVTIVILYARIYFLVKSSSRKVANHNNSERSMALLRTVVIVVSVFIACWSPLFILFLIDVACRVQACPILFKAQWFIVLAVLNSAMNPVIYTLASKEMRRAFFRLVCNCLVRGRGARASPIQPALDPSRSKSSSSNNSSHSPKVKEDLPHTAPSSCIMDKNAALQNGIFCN

For `CCCCCCCCCCCCC/C=C/[C@@H](O)[C@H](COP(=O)(O)O)NCC`, in assay [1], the % binding came out at 51.4%.

As for `CCCCCCCCCCCCCC[C@@H](N)COP(=O)(O)O`, the % binding in assay [2] is 84%; in assay [3], 82%.

In the case of `CCCCCCCCCCCCC/C=C/[C@@H](O)[C@H](COP(=O)(O)O)NC`, the % binding in assay [1] is 55.1%.

For the origin of these results see ChEMBL document CHEMBL1148251, “Syntheses of sphingosine-1-phosphate analogues and their interaction with EDG/S1P receptors” (Bioorg Med Chem Lett, 2004).
